In general, IC50 refers to the point on the concentration scale where inhibition reaches its midpoint.

This is an account of results in publication PMC11451940 (RSC Medicinal Chemistry, 2024).

Assay [1] deals with MRC-5 cells (human foetal fibroblasts). As to the kind of experiment: MTT in vitro cytotoxicity, normal MRC-5. The assay is classed as cell-based. To be noted: for IC50: read-out: IC50 ± SD, MRC-5. In outline:
(§1)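 MTT assay on ATCC human lines cultured per supplier instructions: A2780, A2780R, MCF-7, PC-3, A549, HOS and normal foetal fibroblast MRC-5. Exposure was 24 h for all lines; A2780 was also tested at 48 and 72 h. IC50 came from dose–response curves, given ± SD from triplicate experiments. Selectivity index = IC50(MRC-5)/IC50(A2780).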

The subject of assay [2] is A549 cells (lung adenocarcinoma). As to the kind of experiment: MTT in vitro cytotoxicity, A549. The assay is classed as cell-based, human. To be noted: read-out: IC50 ± SD, A549. In short, it runs like this:
as §1

The subject of assay [3] is A2780 cells (human ovarian carcinoma). As to the kind of experiment: MTT in vitro cytotoxicity, A2780. The assay is classed as cell-based. In short, it runs like this:
as §1

Assay [4] has as its system MCF-7 cells (breast adenocarcinoma). Nature of the assay: MTT in vitro cytotoxicity, MCF-7. The assay is classed as cell-based, human. As to conditions: read-out: IC50 ± SD, MCF-7. In outline: as §1
The subject of assay [5] is HOS cells (bone osteosarcoma). As to the kind of experiment: MTT in vitro cytotoxicity, HOS. The assay is classed as cell-based, human. As to conditions: read-out: IC50 ± SD, HOS. In short, it runs like this:
as §1

Assay [6] has as its system PC-3 cells (prostate adenocarcinoma). Nature of the assay: MTT in vitro cytotoxicity, PC-3. The assay is classed as cell-based, human. To be noted: read-out: IC50 ± SD, PC-3. In outline: as §1
The test system of assay [7] is A2780R cells (cisplatin-resistant ovarian carcinoma). As to the kind of experiment: MTT in vitro cytotoxicity, A2780R. The assay is classed as cell-based, human. As to conditions: read-out: IC50 ± SD, A2780R. In short, it runs like this:
as §1

Another assay has as its system HeLa. To be noted: 72 h of incubation; cited from earlier work.
The next assay concerns HL60 cells. As to conditions: read-out: IC50 on HL60 cells; 48 h of incubation; cited from earlier work.
For the next assay, the system named is PC3. As to conditions: 72 h of incubation; cited from earlier work.
Another assay deals with 3T3. As to conditions: 72 h of incubation; cited from earlier work.
Setting [8] is: read-out: IC50 ± SD, A2780, 72 h, 72 h incubation time, MTT.

Structures are written as SMILES. In brackets after ≈: the same amount, converted by molar mass. Several values for one entry are separate records, joined by “and”; a condition that tells them apart may be missing. Equal values may be shown once. Read-outs that look alike come from different tables or passages of the source.

Take `N.N.[Cl][Pt][Cl]` [Cisplatin]: the “SI, selectivity index expressed as IC50(MRC-5)/IC50(A2780)” value is given as 3.0 in assay [1] (24 h of incubation) and “≈ 3” in [1] (24 h of incubation, listed as cisplatin). The IC50 in [1] (24 h of incubation, MTT, normal cells) was 46.1 ± 2.4 µM; in assay [2] (24 h of incubation, MTT) it was more than 50 µM; in [3] (read-out: IC50 ± SD, A2780, 48 h, 48 h incubation time, MTT), 6.5 ± 3.2 µM; in [3] (setting [8]) it was 3.7 ± 0.2 µM; in assay [3] (read-out: IC50 ± SD, A2780, 24 h of incubation, MTT), 15.2 µM and 15.4 µM; in [4] (24 h of incubation, MTT), 37 ± 2.2 µM. For the same compound, the IC50 in [5] (24 h of incubation, MTT) is more than 50 µM; in assay [6] (24 h of incubation, MTT), more than 50 µM; in [7] (24 h of incubation, MTT) it was 42.7 ± 3.8 µM.
For the compound `CC(C)=CCC1=C(O)C(=O)c2ccccc2C1=O` [Lapachol, 2-hydroxy-3-(3-methylbut-2-en-1-yl)naphthalene-1,4-dione], the half-maximal inhibitory concentration (IC50) in assay [1] (Homo sapiens, MRC5, 24 h) was more than 50 µM; in the assay on HL60 cells, 25 µM; in assay [2] (Homo sapiens, A549, 24 h), more than 50 µM; in assay [3] (Homo sapiens, A2780, 24 h, read-out: IC50 ± SD, A2780, 24 h of incubation, MTT), more than 50 µM; in assay [3] (setting [8]), 6.4 ± 0.8 µM; in [4] (Homo sapiens, MCF7, 24 h), more than 50 µM. In addition, the IC50 in [5] (Homo sapiens, HOS, 24 h) is more than 50 µM; in assay [6] (Homo sapiens, PC-3, 24 h), more than 50 µM; in assay [7] (Homo sapiens, 24 h) it was more than 50 µM. The “IC50 on HeLa” value with HeLa is 19.04 µg/mL (≈ 78.6 µM). Moreover, the “IC50 on PC3” value in the assay with PC3 is 20.51 µg/mL (≈ 84.7 µM). In addition, the “IC50 on 3T3” value in the assay on 3T3 is 6.15 µg/mL (≈ 25.4 µM).
